Paper PMC4096303 (Journal of the American Chemical Society, 2013)

Assays:
[1] = TEAC assay with cell lysates; assay type: biochemical; conditions: M17 human neuroblastoma cell lysates, relative to Trolox
In short: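 M17 cells grown in 1:1 MEM/F12K with 10% FBS and penicillin/streptomycin to 80–90% confluence. Washed and harvested in cold PBS, pelleted, then sonicated on ice in 5 mM potassium phosphate pH 7.4 (0.9% NaCl, 0.1% glucose) and cleared at 10 000g, 4 °C. Supernatant mixed with test compound (0.045–0.330 mM), metmyoglobin, ABTS and H2O2; 5 min at room temperature; A750 read. TEAC taken as slope ratio versus Trolox; triplicate.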

[2] = Solution speciation studies of Zn; assay type: binding; conditions: pH 7.4, based on concentration of unchelated Zn(II)
In short: (§1)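 Ligand and metal chloride mixed at M(II):L = 1:2: CuCl2 25 µM, or ZnCl2 50 or 250 µM depending on ligand. Titrated with small HCl aliquots, recording at least 30 UV–vis spectra over pH 2–9. Stability constants fitted from the spectra; speciation diagrams modelled to give metal-free Cu(II) or Zn(II) at pH 7.4.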

[3] = Solution speciation studies of Cu; assay type: binding; conditions: pH 7.4, based on concentration of unchelated Cu(II)
In short: as §1

[4] = Parallel Artificial Membrane Permeability Assay adapted for BBB; assay type: in vitro ADME; conditions: PAMPA-BBB, 25 µM, pH 7.4, 4 h, ambient temperature
In short: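 Test compound diluted in Prisma HT buffer, pH 7.4, to 25 µM final (1% DMSO) in donor wells, 11–12 replicates per compound. Acceptor PVDF filter coated with BBB-1 lipid; brain sink buffer in acceptor wells. Sandwich held 4 h at ambient temperature, unstirred. Absorbance read on a plate reader; −logPe averaged by software.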

[5] = tested on: preformed aggregates of Aβ and metal–Aβ; assay: Aβ disaggregation experiment; assay type: biochemical; conditions: aggregates preformed 24 h, compound 50 µM, gel/TEM
In short: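 Aβ40 or Aβ42 (25 µM) in Chelex-treated HEPES/NaCl buffer, pH 6.6 for Cu(II) or 7.4 for Zn(II), with or without CuCl2 or ZnCl2 (25 µM). Aggregated 24 h at 37 °C with agitation. Test compound then added (50 µM) and incubated 4, 8 and 24 h at 37 °C with agitation. Analysed by Tris–tricine gel/Western blot (6E10 antibody) and by uranyl acetate-stained TEM.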

Aβ40/Aβ42 = Aβ40/Aβ42 (Homo sapiens, UniProt P05067); assay: Aβ aggregation inhibition experiment; assay type: biochemical; conditions: Aβ 25 µM
In short: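 Aβ stock made in 1% NH4OH, diluted with ddH2O and quantified by A280. Test compound (50 µM, 1% DMSO) added with or without CuCl2/ZnCl2 (25 µM), 37 °C, constant agitation, 4, 8, 24 h. Read by 10–20% Tris–tricine gel, nitrocellulose transfer, anti-Aβ 6E10 Western blot, and TEM.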

2-Deoxyribose assay = assay type: biochemical; conditions: ligand 125 µM, CuCl2 10 µM, absence and presence of Aβ (freshly prepared and aggregated)
[6] = Metal selectivity competition experiments by UV-vis; assay type: binding; conditions: stoichiometric ratios; 50 µM ligand, pH 7.4
In short: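 Ligand at 50 µM (1% DMSO) in Chelex-treated 20 mM HEPES, pH 7.4, 150 mM NaCl. It was first given 1 or 20 equiv of MgCl2, CaCl2, MnCl2, FeCl2, CoCl2, NiCl2 or CuCl2, then ZnCl2 (50 µM). Fe(II) samples were kept anaerobic by N2 purge. UV–vis spectra were recorded after 5 min at room temperature.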

Brain uptake study = assay type: in vivo, male CD1 mice; conditions: male, CD1, mouse, oral, 10 mg/kg
In short: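 Single 10 mg/kg oral gavage dose in sterile water to male CD1 mice, n = 3. Blood was drawn 5 min post-dose by retro-orbital or cardiac puncture into K2EDTA. Plasma was spun at 2000g for 5 min at 4 °C. Samples underwent protein precipitation and LC-MS/MS; LLOQ 1 ng/mL plasma, 4 ng/mL brain.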

[7] = In vitro metabolic stability, mouse liver microsomes; assay type: in vitro ADME
In short: (§2)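 Liver microsomes incubated with test compound at 1 µM, 37 °C, with ketanserin as reference compound; half-life (t1/2) determined.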

N2aAPPswe or N2a cells = assay: Cell viability by MTT assay, Aβ- or metal-Aβ-induced toxicity; assay type: cell-based, murine; conditions: 10 µM, 24 h, both N2a and N2aAPPswe cells
In short: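 Cells kept at 37 °C under 5% CO2 and seeded at 15 000 cells/well. Given CuCl2 or ZnCl2 (10 µM) plus test compound (10 µM final, 1% DMSO) for 24 h. MTT was added for 4 h at 37 °C and formazan dissolved overnight in acidic DMF/SDS. Absorbance read at 600 nm; viability expressed relative to DMSO-only cells; n = 3.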

[8] = In vitro metabolic stability, human liver microsomes; assay type: in vitro ADME
In short: as §2

[9] = UV-vis variable-pH titration; assay type: physicochemical; conditions: for pKa: Acidity constant (pKa), pH range 2–8
In short: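 Test compound (50 µM) in 100 mM NaCl, 10 mM NaOH (pH 12) titrated with small HCl aliquots, recording at least 30 UV–vis spectra over pH 2–8. Acidity constants fitted from the spectra; speciation diagram modelled to give the species distribution at pH 7.4.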

Aβ42 = Aβ42 (Homo sapiens, UniProt P05067); assay: Ion mobility-mass spectrometry of early Aβ42 oligomerization; assay type: biochemical; conditions: IM–MS
In short: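 Lyophilized Aβ42 dissolved in 10 mM ammonium acetate, pH 7.4, to a final peptide concentration of 10 µM. Analysed by ion mobility on a traveling-wave Q-TOF mass spectrometer.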

[10] = In vitro metabolic stability, rat liver microsomes; assay type: in vitro ADME
In short: as §2

[11] = Trolox equivalent antioxidant capacity; assay type: biochemical; conditions: ABTS cation radicals in EtOH, factor

Aβ40/Aβ42, sequence (P05067 672-711 limits assumed): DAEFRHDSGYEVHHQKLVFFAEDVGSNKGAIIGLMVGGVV
Aβ42, sequence (P05067 672-713): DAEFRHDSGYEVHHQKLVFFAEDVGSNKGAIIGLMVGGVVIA

Q: With `Nc1cccc2ccc(CO)nc12` [Compound 1, (8-aminoquinolin-2-yl)methanol, reference compound] as the compound, how does the “Antioxidant capacity (TEAC value) in cell lysates” value (“Antioxidant capacity (TEAC value)” for short) [1] read?
A: Its value is 0.86 ± 0.10.

Q: And the “Dissociation constant (Kd) with Zn(II)” value [2]?
A: The value was “micromolar range”.

Q: And the “Dissociation constant (Kd) with Cu(II)” value [3]?
A: Its value is “micromolar range”.

Q: What about the “−logPe” value [4] of the same compound?
A: Its value is 4.70 (±0.01).

Q: What about the “Effect on preformed metal-free and metal-treated Aβ aggregates” value [5] of the same compound?
A: Its value is “no discernible difference”.

Q: For `CN(C)c1ccc(O)cc1` [DAP, 4-(dimethylamino)phenol, reference compound], which “Effect on Zn(II)-triggered Aβ aggregation” value (Aβ40/Aβ42; ZnCl2 25 µM, compound 50 µM, pH 7.4) is on record?
A: The value was “influenced Zn(II)-triggered Aβ aggregation, similar to ML”.

Q: With `CN(C)c1ccc(O)c(CNc2cccc3ccc(CO)nc23)c1` [ML, 4-(dimethylamino)-2-(((2-(hydroxymethyl)quinolin-8-yl)-amino)-methyl)phenol] as the compound, how does the “Copper-mediated generation of hydroxyl radicals” value (2-Deoxyribose assay) read?
A: The value was “significantly reduced”.

Q: And the “Selectivity toward Zn(II) over other divalent metal ions” value [6]?
A: Its value is “relatively selective for Zn(II) over Mg(II), Ca(II), or Mn(II)”.

Q: What about the “Antioxidant capacity (TEAC value)” value [1] of the same compound?
A: Its value is 1.41 ± 0.15.

Q: What about the “Dissociation constant (Kd) with Zn(II)” value [2] of the same compound?
A: Its value is “nanomolar range”.

Q: What about the concentration at 5 min (Brain uptake study; brain) of the same compound?
A: The concentration at 5 min was 14.3 ± 4 ng/g.

Q: What about the concentration at 5 min (Brain uptake study; plasma) of the same compound?
A: Its concentration at 5 min is 5.91 ± 1.24 ng/mL.

Q: And the “Effect on metal-induced Aβ aggregation” value (Aβ40/Aβ42; CuCl2 or ZnCl2 25 µM, compound 50 µM, 37 °C)?
A: The value was “noticeable effects on the modulation of metal-induced Aβ aggregation”.

Q: What about the “Effect on metal-free Aβ40/Aβ42 aggregation” value (Aβ40/Aβ42; compound 50 µM, 4, 8, 24 h, 37 °C) of the same compound?
A: The value was “could direct the production of Aβ species with a wide range of MW”.

Q: What about the half-life at 1 µM [7] of the same compound?
A: Its half-life at 1 µM is under 30 min.

Q: What about the “Cell survival, compound with and without metal ions (no Aβ)” value (N2aAPPswe or N2a cells) of the same compound?
A: The value was “ca. 85%”.

Q: What about the half-life at 1 µM [8] of the same compound?
A: Its half-life at 1 µM is under 30 min.

Q: What about the pKa ([9]; first of three printed) of the same compound?
A: Its pKa is 2.63.

Q: And the pKa ([9]; second of three printed)?
A: Its pKa is 3.97.

Q: What about the pKa ([9]; third of three printed) of the same compound?
A: Its pKa is 6.23.

Q: What about the “Neutral form at physiological pH” value ([9]; pH 7.4, solution speciation diagram based on the acidity constants) of the same compound?
A: Its value is “ca. 94%”.

Q: What about the “Inhibition of Aβ42 dodecamer formation” value (Aβ42; 1:5 mixture of Aβ42 and ML) of the same compound?
A: Its value is “completely”.

Q: What about the “Inhibition of Aβ42 hexamer formation” value (Aβ42; 1:5 mixture of Aβ42 and ML) of the same compound?
A: Its value is “partially”.

Q: And the “Disaggregation of preformed Aβ42 dodecamers” value (Aβ42; Aβ42 on ice ca. 4 h, then ML added (1:5))?
A: Its value is “disaggregates preformed dodecamers”.

Q: And the “Dissociation constant (Kd) with Cu(II)” value [3]?
A: Its value is “picomolar range”.

Q: And the “−logPe” value [4]?
A: The value was 4.49 (±0.01).

Q: And the “Effect on preformed metal-free and metal-treated Aβ aggregates” value [5]?
A: The value was “could transform preformed aggregates into relatively smaller, amorphous conformations”.

Q: And the half-life at 1 µM [10]?
A: Its half-life at 1 µM is under 30 min.

Q: And the “Free radical scavenging (TEAC) in solution relative to DAP, 1 and Trolox” value [11]?
A: Its value is “ca. 2.6”.

Q: Which “Antioxidant capacity (TEAC value)” value [1] does the source give for `Cc1c(C)c2c(c(C)c1O)CCC(C)(C(=O)O)O2` (stereo not drawn) [Trolox, 6-hydroxy-2,5,7,8-tetramethylchroman-2-carboxylic acid] here?
A: Its value is 1.00 ± 0.08.
